Experimental data: PMC6297906 (Computational and Structural Biotechnology Journal, 2018)
Values joined by “and” are separate entries in the source; they are usually repeats but may differ in a detail not shown here. Identical values can stand only once.

Key:
[1] = tested on: A549 cells; assay: MTT assay, A549; assay type: cell-based, human; details: read-out: IC50 A549, 72 h treatment
Summary of the method: (§1)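 Cells grown in DMEM with 10% FBS, penicillin and streptomycin, seeded at 5 × 10^3 per well for 24 h. Test compound added at 0, 1.56, 3.125, 6.25, 12.5, 25, 50 or 100 μM for 72 h. MTT (5 mg/mL stock) added for 4 h; medium replaced by DMSO; absorbance read at 490 nm for IC50.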

[2] = tested on: MCF-7 cells; assay: MTT assay, MCF-7; assay type: cell-based, human; details: read-out: IC50 MCF-7, 72 h treatment
Summary of the method: as §1

[3] = tested on: MDA-MB-231 cells; assay: MTT assay, MDA-MB-231; assay type: cell-based, human; details: read-out: IC50 MDA-MB-231, 72 h treatment
Summary of the method: as §1

[4] = tested on: HaCaT cells; assay: MTT assay, HaCaT normal cells; assay type: cell-based, human; details: read-out: IC50 HaCaT, 72 h treatment, normal cell line
Summary of the method: as §1

[5] = tested on: HepG2 cells; assay: MTT assay, HepG2; assay type: cell-based, human; details: read-out: IC50 HepG2, 72 h treatment
Summary of the method: as §1

[6] = tested on: MDA-MB-231 cells; assay: Wound-healing assay; assay type: cell-based, human; details: 72 h
Summary of the method: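 MDA-MB-231 cells (1 × 10^5/well) grown to >85% confluence, then scratched with a pipette tip. Treated with test compound (0, 2, 4 μM). The same field imaged every 24 h. Migration rate taken as scratch filling, averaged over 10 fields; N = 8. Means ± SEM; one-way ANOVA.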

[7] = tested on: MDA-MB-231 cells; assay: FITC-conjugated gelatin invasion assay; assay type: cell-based, human; details: 5 μM, 24 h
Summary of the method: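 MDA-MB-231 cells (2 × 10^5 per well) treated with 0 or 5 μM test compound, plated on FITC-gelatin-coated coverslips, and incubated 24 h at 37 °C. Gelatin degradation (dark holes) imaged by laser confocal microscopy; invasive percentage derived. Means ± SEM; one-way ANOVA versus control.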

[8] = tested on: transgenic Tg(fli1a:EGFP) zebrafish embryos; assay: Angiogenic effect in vivo, transgenic zebrafish embryos; details: 5.0 μM, compared with PTK787
[9] = tested on: MDA-MB-231 cells; assay: Comet assay; assay type: cell-based, human; details: 5 and 10 μM
[10] = tested on: MDA-MB-231 cells; assay: Immunofluorescence of paxillin and F-actin; assay type: cell-based, human; details: 5 and 10 μM, 24 h
Summary of the method: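 MDA-MB-231 cells on cover glass, exposed to test compound (0, 5, 10 μM) for 24 h, then fixed in 4% formaldehyde 25 min and blocked in 5% BSA 30 min. Stained with rabbit monoclonal anti-paxillin (1:100, 60 min), Alexa Fluor 488 anti-rabbit (1:200, 30 min), rhodamine phalloidin for F-actin (1:100, 30 min) and DAPI (0.5 μg/mL, 8 min). PBS washes between steps; confocal imaging.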

[11] = tested on: MDA-MB-231 cells; assay: TUNEL assay; assay type: cell-based, human; details: 20 μM
Summary of the method: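 MDA-MB-231 cells given test compound (0, 10, 20 μM). Fixed in 4% p-formaldehyde in PBS 30 min; permeabilised with 0.3% Triton X-100 in PBS (25 °C, 8 min). TUNEL reaction mixture applied 1 h, then DAPI (0.5 μg/mL, 37 °C, 8 min) in the dark. Read by fluorescence microscopy.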

[12] = Octanol/water partition coefficient; assay type: physicochemical; details: room temperature
Summary of the method: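 Lipophilicity taken as Po/w = Ao/Aw. Test compound concentrations in the octanol and water phases measured from electronic absorption spectra.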

[13] = tested on: MDA-MB-231 cells in zebrafish xenografts; assay: Zebrafish xenograft breast cancer model; assay type: in vivo; details: 5 μM, 72 h
Summary of the method: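 DiI-labelled MDA-MB-231 cells (10^7 cells/mL; 50–500 cells) microinjected into the perivitelline space near the SIVs of Tg(fli1:EGFP) zebrafish embryos at 48 hpf. Xenografted fish kept 10 per well in 2 mL aquaculture water with 0 or 5 μM test compound for 72 h. Fluorescence imaging every 24 h; n = 10/group.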

[14] = tested on: HUVECs; assay: Tube formation assay; assay type: cell-based; details: 5 and 10 μM, 6 h, VEGF 200 ng/mL
Summary of the method: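 Matrigel thawed at 4 °C for 24 h, coated into prechilled wells and set at 37 °C for at least 60 min. HUVECs (3 × 10^4) plated in DMEM with VEGF (200 ng/mL) plus test compound (0, 5, 10 μM) for 6 h at 37 °C. Tube networks imaged and analysed.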

Row | Compound | IC50 [1] | IC50 [2] | IC50 [3] | IC50 [4] | IC50 [5] | wound-healing rate ([6]; 2 μM, versus control) | wound-healing rate ([6]; 4 μM) | invasive capability (FITC-gelatin degradation) [7] | ISV formation inhibition [8] | endogenous DSBs (olive tail moment, comet assay) [9] | percentage of γH2AX focal positive cells ([9]; 24 h) | quantity of paxillin (focal adhesions) [10] | stress fibers (F-actin) [10] | apoptotic cells (TUNEL) [11] | logPo/w [12] | metastasis of MDA-MB-231 cells into blood vessels [13] | number of MDA-MB-231 cells in zebrafish (proliferation) ([13]; versus control) | total area of SIV (tumor angiogenesis) ([13]; versus control) | tube formation of HUVECs [14]
1 | N.N.[Cl][Pt][Cl] [Cis-platin, cisplatin, reference compound] | 21.1 ± 0.2 µM | 86.6 ± 5.9 µM | 20.9 ± 1.9 µM | 7.1 ± 0.5 µM | 15.5 ± 0.4 µM | – | – | – | – | – | – | – | – | – | – | – | – | – | –
2 | [Ru(bpy)2(7-BEDPPZ)](ClO4)2 [Ru(bpy)2BEDPPZ] | 20 ± 0.7 µM | 74.9 ± 3.5 µM | ~17.2 µM and 17.2 µM | 47.2 ± 2.6 µM | 97.5 ± 4.4 µM | less than half of the control group | further decreased | markedly suppressed | more effectively inhibited ISV formation than PTK787 | extremely increased | obviously increased | decreased quantity of paxillins | inhibited | many apoptotic cells were observed | −0.87 | scarce MDA-MB-231 cells were found in the blood vessel | notably reduced | obviously less than that in the control group | inhibited notably
3 | [Ru(bpy)2(7-CH3-DPPZ)](ClO4)2 [Ru(bpy)2MDPPZ] | 93.3 ± 4.1 µM | 9.7 ± 6.1 µM | > 100 µM | > 100 µM | > 100 µM | – | – | – | – | – | – | – | – | – | −2.17 | – | – | – | –
4 | [Ru(bpy)2(DPPN)](ClO4)2 [Ru(bpy)2BnDPPZ] | 32.5 ± 1.6 µM | > 100 µM | > 100 µM | > 100 µM | 23 ± 1.1 µM | – | – | – | – | – | – | – | – | – | −1.65 | – | – | – | –
5 | [Ru(bpy)2DPPZ](ClO4)2 | > 100 µM | > 100 µM | > 100 µM | > 100 µM | > 100 µM | – | – | – | – | – | – | – | – | – | −1.87 | – | – | – | –
